A selection: hits, their analogues and other compounds. The true share with any hit is near 1.6%.
NOD2 RIPK2 PPI = inhibitors of human NOD2-RIPK2 interaction. O43353. CHO BLA complementation NOD2-RIPK2, CCF4 ratio. 0.38% of 360,000 active. inhibition, % at 4.98 µM. AID 624267; in the data active means inhibition above about 21%
Target sequence (O43353 whole entry, looked up): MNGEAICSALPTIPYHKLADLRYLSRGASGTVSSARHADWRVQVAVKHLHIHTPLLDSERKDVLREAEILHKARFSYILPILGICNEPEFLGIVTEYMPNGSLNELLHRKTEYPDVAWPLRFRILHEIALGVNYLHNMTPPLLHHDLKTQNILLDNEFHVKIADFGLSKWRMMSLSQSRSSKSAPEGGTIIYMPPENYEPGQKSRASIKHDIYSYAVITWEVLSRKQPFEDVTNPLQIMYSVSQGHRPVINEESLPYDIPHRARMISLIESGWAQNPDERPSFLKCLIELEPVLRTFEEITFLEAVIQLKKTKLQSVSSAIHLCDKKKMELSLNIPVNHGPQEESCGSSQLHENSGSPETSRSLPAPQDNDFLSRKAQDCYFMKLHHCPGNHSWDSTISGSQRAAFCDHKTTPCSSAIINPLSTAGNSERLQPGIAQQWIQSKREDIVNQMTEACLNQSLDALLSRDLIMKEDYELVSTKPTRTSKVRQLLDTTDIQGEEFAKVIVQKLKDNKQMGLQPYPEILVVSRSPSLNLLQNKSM
Dynein transport = blocks dynein driven cargo transport along microtubules | z-score, hits read low | 3617.4 mouse cells, GR-EGFP nuclear translocation imaging; test concentration mostly 20 µM; stimulated with dexamethasone, 1 µM; active compounds read low | 0.47% of 220,000 active | AID 1381;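 active means plate z-score of nuclear minus cytoplasmic receptor signal below a set negative limit, without overly bright fluorescence or cell loss, cut at about -3.5 in these data, passing the limit was not always enough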;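 further: z-score of nuclear minus cytoplasmic ring GR-EGFP intensity difference per well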
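medium = tetracycline-free induction medium containing charcoal-stripped FBS | probe or stimulus = dexamethasone, 1.0 µM final | timing = 48 h induction, then 1 h compound, then 30 min agonist, 37 °C | detection = automated 10x imaging of fixed Hoechst-stained cells | read-out basis = nuclear versus cytoplasmic GR-EGFP signal, averaged per well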
TLR9-MyD88 block = inhibitors of human TLR9-MyD88 binding; Q9NR96+Q99836; CHO BLA complementation TLR9-MyD88, CCF4 FRET ratio; inhibition, % at 4.98 µM; 0.21% of 340,000 active; AID 504734;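 active means inhibition above the mean over all tested compounds plus 3 SD, cut at about 21% in these data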
ABHD5 PLIN5 PPI = inhibitors of human ABHD5-perilipin-5 interaction; 0.78% of 360,000 active; Q00G26+Q8WTS1; Split G. princeps luciferase complementation, luminescence, 4 h; inhibition, % at 4 µM;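 active means inhibition above the mean inhibition across every tested compound plus 3 SD, cut at about 22% in these data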
Beta2AR agonist = activates human beta-2 adrenergic receptor causing internalization; Am2.2-beta2AR cells, FAP receptor internalization, flow cytometry; response, % (no concentration beside the values); P07550; 0.43% of 340,000 active;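 active means response above a set limit, near 3 SD of response in nonfluorescent compounds, cut at about 42% in these data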
TLR4-MyD88 BLA = inhibitors of human TLR4-MyD88 binding; O00206+Q99836; HeLa CL3-4 TLR4/MyD88 BLA complementation, FRET ratio; inhibition, % at 8.4 µM; 0.18% of 200,000 active; AID 861; in the data active means inhibition above about 25%
ABHD5 PLIN5 conf = ABHD5-PLIN5 interaction inhibition, confirmed; shares compounds with ABHD5 PLIN5 PPI; biochemical ABHD5-PLIN5 interaction, luminescence; inhibition, % at 4 µM; 67% of 2,200 active; AID 651612; in the data active means inhibition above about 23%
HNF4 split-luc = active in HNF4 split-luciferase counter-screen for ABHD5-PLIN5 inhibitors; shares compounds with ABHD5 PLIN5 PPI; HNF4 dimerization, luminescence, biochemical; inhibition, % at 4 µM; 77% of 2,200 active;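 active means mean inhibition across replicate wells exceeding the computed hit threshold, cut at about 13% in these data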;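 further: light from luciferase halves that rejoin when HNF4 fusion proteins dimerize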
Large screens that a line does not name were inactive (follow-up assays come after a bar, where shown).

O=C(/C=C/c1ccc([N+](=O)[O-])cc1)c1ccccc(=O)c1O	ABHD5 PLIN5 PPI 66 (no result: Dynein transport, TLR4-MyD88 BLA) | ABHD5 PLIN5 conf 98 | HNF4 split-luc 91
CC1=NN(C(=O)c2ccc(Cn3cc(Br)c([N+](=O)[O-])n3)o2)C(O)(C(F)(F)F)C1 (configuration not stated)	none
Cc1cn(CC(=O)NCc2ccc(N(C)C)cc2)c(=O)[nH]c1=O	none (no result: Dynein transport, TLR4-MyD88 BLA)
CC(=O)Nc1ccc(NC(=O)COC(=O)/C(=C/c2ccccc2)n2nnnc2C)cc1	ABHD5 PLIN5 PPI 40 (no result: Dynein transport, TLR4-MyD88 BLA) | ABHD5 PLIN5 conf 52 | HNF4 split-luc 51
CN(C)CCOc1ccc(-c2c(-c3ccccc3)sc3ccccc23)cc1	ABHD5 PLIN5 PPI 29 (no result: Dynein transport, TLR4-MyD88 BLA) | ABHD5 PLIN5 conf inactive | HNF4 split-luc inactive
COC/C=C/C1=CC2=CC(=O)C(C)(OC(=O)C3CCCC3)C(=O)C2=CO1 (configuration not stated)	ABHD5 PLIN5 PPI 36 (no result: TLR4-MyD88 BLA) | ABHD5 PLIN5 conf 67 | HNF4 split-luc 39
C=CCn1c(CNC(=O)c2cccs2)nnc1SCC(=O)Nc1ccc(C(=O)O)cc1	none
COc1ccc(NC(C)=[N+](C)CCNS(=O)(=O)c2ccc(Cl)cc2)cc1	none (no result: Dynein transport, TLR4-MyD88 BLA)
Cc1ccc(C)c(/C=C/C(=O)c2ccccc(=O)c2O)c1	ABHD5 PLIN5 PPI 30 | ABHD5 PLIN5 conf 56 | HNF4 split-luc 35
COc1ccc(-c2cc(C(=O)N(C)Cc3ccc(F)cc3)c3ccccc3n2)cc1OC	none (no result: Dynein transport, TLR4-MyD88 BLA)
CC1=NN(C(=O)c2ccc(Cn3nc(C)cc3C)o2)C(O)(C(F)(F)F)C1 (configuration not stated)	ABHD5 PLIN5 PPI 58 | ABHD5 PLIN5 conf inactive | HNF4 split-luc inactive
CCOc1ccccc1CN1CCN(Cc2[nH]c3ccccc3c2C)CC1CCO (configuration not stated)	ABHD5 PLIN5 PPI 27 | ABHD5 PLIN5 conf inactive | HNF4 split-luc inactive
CN(C)CCCN(C(=O)COc1ccccc1)c1nc2ccc(F)cc2s1	none
CCN1CCN(Cc2ccc(NC(=O)c3ccc(C)c(/C=C/c4cnc(Nc5cc(N6CCNCC6)nc(C)n5)cn4)c3)cc2C(F)(F)F)CC1	ABHD5 PLIN5 PPI 28 (no result: Dynein transport, TLR4-MyD88 BLA) | ABHD5 PLIN5 conf 36 | HNF4 split-luc inactive
CN(CC(=O)N1CCCCCC1)S(=O)(=O)c1ccc(Br)cc1	none (no result: Dynein transport, TLR4-MyD88 BLA)
COc1cc(C(C)=O)ccc1OCC(O)CN1CCN(S(=O)(=O)c2ccccc2)CC1 (configuration not stated)	none
c1ccc2c(c1)OCC(c1csc3ncnc(N4CCCCC4)c13)O2 (configuration not stated)	none
O=C1NC(=Nc2ccc(O)cc2)S/C1=C\C=C\c1ccco1	ABHD5 PLIN5 PPI 33 (no result: TLR4-MyD88 BLA) | ABHD5 PLIN5 conf 27 | HNF4 split-luc 45
O=C(/C=C/c1ccccc1Cl)c1ccccc(=O)c1O	ABHD5 PLIN5 PPI 33 | ABHD5 PLIN5 conf 59 | HNF4 split-luc 43
CCN(CC)S(=O)(=O)c1cccc2cccnc12	none
COCC(=O)N[C@@H]1c2cc(OC)c(OC)cc2C[C@H]1OCc1ccccc1	none (no result: Dynein transport, TLR4-MyD88 BLA)
COC(=O)[C@@]1(Cc2ccc(OC)cc2)[C@@H]2C(=CC(=O)[C@H]2CC(=O)C(=O)N2CCCC2)CN1C(=O)c1ccccc1	Dynein transport -4.7, ABHD5 PLIN5 PPI 33 | ABHD5 PLIN5 conf 63 | HNF4 split-luc 49
Cc1nnnn1/C(=C\c1ccccc1)C(=O)OCC(=O)NC1CCCCC1	ABHD5 PLIN5 PPI 25 (no result: Dynein transport, TLR4-MyD88 BLA) | ABHD5 PLIN5 conf 55 | HNF4 split-luc 62
C[C@H](O)[C@@H]1C(=O)N2CCc3ccc(N4CCN(C)CC4)cc3[C@@H]2C[C@@H]1N(C)C(=O)c1ccco1	none (no result: Dynein transport, Beta2AR agonist, TLR4-MyD88 BLA)
CC(C)(C)c1ccc(S(=O)(=O)/N=C2\C=C(NS(=O)(=O)c3ccccc3)C(=O)c3ccccc32)cc1	none (no result: Dynein transport, TLR4-MyD88 BLA)
CN(C)c1ccc(-c2ccnc3c2CC(C)(C(=O)NCc2cccc(Cl)c2)O3)cc1 (configuration not stated)	none (no result: Dynein transport, TLR9-MyD88 block, Beta2AR agonist, TLR4-MyD88 BLA)
